The structures appear in SMILES notation. ≈ marks a conversion by molar mass, not a printed value.

The subject of data set [1] is Helicobacter pylori. Briefly: Antibacterial activity against wild type Helicobacter pylori by NCCLS method. The class given is functional. A digest of the protocol: (§1)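 H. pylori MICs determined following NCCLS guidelines; values carry a twofold variance.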
A short description of data set [2]: Bioavailability in mouse. Format: ADME, organism-based. Conditions: in vivo.
Data set [3] is described as follows: Aqueous solubility of compound. Format: physicochemical. Conditions: buffer.
Data set [4] is described as follows: Bioavailability in mouse at 40 mg/kg, po. Conditions: in vivo. The class given is ADME, organism-based.
Data set [5] can be described thus: Intrinsic clearance in mouse liver microsome. The class given is ADME. Conditions: liver microsomes. In short, it runs like this: (§2)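 Compounds incubated in vitro with human or mouse liver microsomes; parent and metabolite followed over roughly 30 min incubation; intrinsic clearance expressed as µl/min/mg.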
(Microsomes from liver hold many membrane-bound enzymes, among them those of drug oxidation.)

The target of data set [6] is T1, Glutamate racemase (Helicobacter pylori (strain ATCC 700392 / 26695) (Campylobacterpylori), UniProt P56068).
T1 sequence (P56068 whole entry): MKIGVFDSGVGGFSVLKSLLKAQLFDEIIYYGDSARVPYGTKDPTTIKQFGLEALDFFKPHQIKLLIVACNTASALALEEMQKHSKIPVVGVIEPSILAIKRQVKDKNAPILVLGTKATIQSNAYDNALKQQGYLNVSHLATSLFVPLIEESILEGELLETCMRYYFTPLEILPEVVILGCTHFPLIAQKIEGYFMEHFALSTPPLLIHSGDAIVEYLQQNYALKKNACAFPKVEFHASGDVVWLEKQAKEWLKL
Briefly: Inhibition of Helicobacter pylori MurI.

In data set [7] the test system is Helicobacter pylori. Description: Antibacterial activity against hefC-deficient Helicobacter pylori by NCCLS method. The class given is functional. In short, it runs like this: as §1
Data set [8] can be described thus: Intrinsic clearance in human liver microsome. Format: ADME. Conditions: liver microsomes. In short, it runs like this: as §2
Data set [9] in a line: Equilibrium solubility of compound. Format: physicochemical.
Data set [10] concerns Mus musculus. Briefly: Plasma concentration in mouse at 40 mg/kg, po. Set-up: dose 40 mg/kg, route oral. Format: ADME, organism-based. Conditions: in vivo.

For the molecule `Cn1cc(C#N)cc1-c1c2c(=O)n(C)c(=O)n(CC3CC3)c2nn1Cc1ccnc2ccc(Cl)cc12`, the MIC (commonly the smallest concentration in the dilution series that meets the test's criterion for growth inhibition) in data set [1] came to 0.5 µg/mL (≈ 1 µM); in data set [7], 0.25 µg/mL (≈ 0.5 µM). Moreover, the bioavailability (usually the share of a dose that reaches the circulation, judged against a reference dose that is usually intravenous) in data set [2] was under 10%; in data set [4] it was 7.5%. In data set [3], the solubility (as a rule, how much of the substance goes into solution per volume) was under 0.4 µM. The microsomal CLint (as a rule, the rate of metabolic loss divided by the concentration) in data set [5] was 50 µL/min/mg; in data set [8], under 14 µL/min/mg. In addition, the IC50 – broadly, the point on the concentration scale where inhibition reaches its midpoint – in data set [6] is 26 nM.
Regarding `Cn1cc(S(N)(=O)=O)nc1-c1c2c(=O)n(C)c(=O)n(CC3CC3)c2nn1Cc1c[nH]c2ccc(Cl)cc12`, the MIC was over 32 µg/mL in data set [1] and 0.5 µg/mL (≈ 0.921 µM) in data set [7]. Further, the microsomal CLint is over 100 µL/min/mg in data set [5] and 56 µL/min/mg in data set [8]. The molecule also gave an IC50 in [6] of 38 nM.
The matching figures for `Cn1cc(S(C)(=O)=O)nc1-c1c2c(=O)n(C)c(=O)n(CC3CC3)c2nn1Cc1ccnc2ccc(Cl)cc12`: 16 µg/mL (≈ 28.9 µM), 4 µg/mL (≈ 7.22 µM), 56 µL/min/mg, 23 µL/min/mg and 160 nM.
Take `Cc1oc(S(C)(=O)=O)cc1-c1c2c(=O)n(C)c(=O)n(CC3CC3)c2nn1Cc1cn(C)c2ccc(Cl)cc12`: the MIC came to 1 µg/mL (≈ 1.8 µM) in data set [1] and 0.5 µg/mL (≈ 0.899 µM) in data set [7]. In addition, the microsomal CLint in [5] and in [8] was over 100 µL/min/mg in each case. The molecule also had an IC50 in [6] of 57 nM.
For `CNS(=O)(=O)c1cc(-c2c3c(=O)n(C)c(=O)n(CC4CC4)c3nn2Cc2c[nH]c3ccc(Cl)cc23)n(C)c1`, the MIC in [1] came to 16 µg/mL (≈ 28.8 µM); in data set [7], 0.5 µg/mL (≈ 0.899 µM). Besides, the microsomal CLint in [5] and in [8] was over 100 µL/min/mg each time. This molecule also displayed an IC50 in data set [6] of 27 nM.
In the case of `CONS(=O)(=O)c1cc(-c2c3c(=O)n(C)c(=O)n(CC4CC4)c3nn2Cc2ccnc3ccc(Cl)cc23)n(C)c1`, the minimum inhibitory concentration (MIC) was found to be 16 µg/mL (≈ 27.4 µM) in [1] and 4 µg/mL (≈ 6.85 µM) in data set [7]. The same molecule showed an IC50 in [6] of 55 nM.
The corresponding values for `CONS(=O)(=O)c1cc(-c2c3c(=O)n(C)c(=O)n(CC4CC4)c3nn2Cc2c[nH]c3ccc(Cl)cc23)n(C)c1` are 8 µg/mL (≈ 14 µM), 8 µg/mL (≈ 14 µM) and 36 nM.
Take `Cn1c(=O)c2c(-c3oc(S(C)(=O)=O)cc3Cl)n(Cc3ccnc4ccc(Cl)cc34)nc2n(CC2CC2)c1=O`: the MIC in data set [1] and in data set [7] was 4 µg/mL (≈ 6.96 µM) throughout. Moreover, the figures for the microsomal CLint in data set [5] and in [8] were 22 µL/min/mg and 19 µL/min/mg, respectively. Further, the IC50 in data set [6] turned out to be 59 nM.
The molecule `Cc1oc(S(C)(=O)=O)cc1-c1c2c(=O)n(C)c(=O)n(CC3CC3)c2nn1Cc1ccnc2ccc(Cl)cc12` returned an MIC in data set [1] of 4 µg/mL (≈ 7.22 µM). Moreover, the intrinsic clearance (microsomal CLint) amounted to 61 µL/min/mg in data set [5] and 22 µL/min/mg in [8]. Further, the concentration for half-maximal inhibition (IC50) in data set [6] came to 51 nM.
Turning to `Cn1cc([S+](C)[O-])cc1-c1c2c(=O)n(C)c(=O)n(CC3CC3)c2nn1Cc1c[nH]c2ccc(Cl)cc12` (configuration not stated), the MIC in data set [1] worked out at 16 µg/mL (≈ 30.5 µM); in data set [7], 4 µg/mL (≈ 7.62 µM). Besides, the microsomal CLint in data set [5] and in [8] was over 100 µL/min/mg throughout. In addition, half-maximal inhibition in data set [6] (IC50) was put at 23 nM.
For `Cn1cc([S+](C)[O-])cc1-c1c2c(=O)n(C)c(=O)n(CC3CC3)c2nn1Cc1ccnc2ccc(Cl)cc12` (configuration not stated), the thermodynamic solubility (commonly solubility found after equilibrating the solid with the medium) in [9] is 120 µM (≈ 64.4 µg/mL). The MIC in data set [1] turned out to be 16 µg/mL (≈ 29.8 µM); in data set [7] it was 0.5 µg/mL (≈ 0.931 µM). In [4], this molecule showed a bioavailability of 10%. For the same molecule, the microsomal CLint in data set [5] and in data set [8] was over 100 µL/min/mg throughout. In addition, 37 nM corresponded to half-maximal inhibition in data set [6] (IC50).
For `Cn1cc(S(C)(=O)=O)cc1-c1c2c(=O)n(C)c(=O)n(CC3CC3)c2nn1Cc1ccnc2ccc(Cl)cc12`, the MIC was 2 µg/mL (≈ 3.62 µM) in data set [1] and 0.5 µg/mL (≈ 0.904 µM) in data set [7]. This molecule also returned a bioavailability in data set [4] of 60%. Besides, the results for the intrinsic clearance (microsomal CLint) in data set [5] and in data set [8] were under 14 µL/min/mg and 20 µL/min/mg, respectively. This molecule also gave an IC50 in data set [6] of 34 nM. Further, the Cp in data set [10] was determined as 1200 ng/mL.
On to `Cn1cc(S(C)(=O)=O)cc1-c1c2c(=O)n(C)c(=O)n(CC3CC3)c2nn1Cc1c[nH]c2ccc(Cl)cc12`, for which the minimum inhibitory concentration (MIC) in data set [1] was 4 µg/mL (≈ 7.39 µM); in data set [7] it was 0.5 µg/mL (≈ 0.924 µM). In addition, the values for the microsomal CLint in data set [5] and in data set [8] were 64 µL/min/mg and 49 µL/min/mg, respectively. Moreover, in data set [6], the IC50 turned out to be 26 nM.
The matching figures for `Cn1cc(S(N)(=O)=O)cc1-c1c2c(=O)n(C)c(=O)n(CC3CC3)c2nn1Cc1ccnc2ccc(Cl)cc12`: 32 µg/mL (≈ 57.8 µM), 0.25 µg/mL (≈ 0.451 µM), under 14 µL/min/mg, 22 µL/min/mg and 16 nM.
For the molecule `Cn1cc(S(C)(=O)=O)nc1-c1c2c(=O)n(C)c(=O)n(CC3CC3)c2nn1Cc1c[nH]c2ccc(Cl)cc12`, the MIC in data set [1] turned out to be 16 µg/mL (≈ 29.5 µM); in [7], 2 µg/mL (≈ 3.69 µM). In addition, the microsomal CLint in data set [5] is over 100 µL/min/mg; in [8], 49 µL/min/mg. Moreover, the half-maximal inhibitory concentration (IC50) in [6] is 31 nM.
The corresponding values for `Cn1c(=O)c2c(-c3ccc(S(C)(=O)=O)o3)n(Cc3ccnc4ccc(Cl)cc34)nc2n(CC2CC2)c1=O` are over 64 µg/mL, over 64 µg/mL, 14 µL/min/mg, 17 µL/min/mg and 1500 nM.
The corresponding values for `CNS(=O)(=O)c1cc(-c2c3c(=O)n(C)c(=O)n(CC4CC4)c3nn2Cc2ccnc3ccc(Cl)cc23)n(C)c1` are 16 µg/mL (≈ 28.2 µM), 1 µg/mL (≈ 1.76 µM), over 100 µL/min/mg, over 100 µL/min/mg and 44 nM.
The matching figures for `Cn1cc(S(C)(=O)=O)cc1-c1c2c(=O)n(C)c(=O)n(CC3CC3)c2nn1Cc1cn(C)c2ccc(Cl)cc12`: 16 µg/mL (≈ 28.8 µM), 4 µg/mL (≈ 7.21 µM), 56 µL/min/mg, 23 µL/min/mg and 33 nM.

The record behind these values is ChEMBL document CHEMBL1155910, “Design of Helicobacter pylori glutamate racemase inhibitors as selective antibacterial agents: a novel pro-drug approach to increase exposure” (Bioorg Med Chem Lett, 2008).
